Measured values reported in publication PMC5746459 (Journal of medicinal chemistry, 2017).
Entries after “also recorded” stand apart in the source; their conditions may differ. Structures can show the parent of a compound that is named as a salt.

How the values were obtained:
Swiss Webster mice [1] = assay: Drug discrimination, mice trained to discriminate cocaine from saline; format: in vivo, mouse; conditions: for overall group response rate, % of control performance: mice, drug discrimination sessions, all doses tested
human DAT (hDAT) WT = human DAT (hDAT) WT (Homo sapiens, UniProt Q01959); assay: [3H]DA uptake inhibition in COS7 cells transiently expressing DAT WT; format: cell-based
[2] = Phase I metabolic stability in mouse liver microsomes; format: in vitro ADME; conditions: mouse liver microsomes with and without NADPH
Summary of the method: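 Test compound at 10 uM final was incubated in triplicate with 0.5 mg/mL mouse liver microsomes in 100 mM potassium phosphate, pH 7.4. The NADPH regenerating system contained 1.3 mM NADPH, 3.3 mM glucose 6-phosphate, 3.3 mM MgCl2, 0.4 U/mL glucose-6-phosphate dehydrogenase and sodium citrate. Reactions were started by adding microsomes, with cofactor-free controls. Percent remaining over time was measured by LC/MS/MS; mean ± S.E.M., n=3 per time point.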

Swiss Webster mice [3] = assay: Locomotor activity in mice; format: in vivo, mouse; conditions: i.p., 1 h session; for effect on locomotor activity: cocaine 5–40 mg/kg, 10a 3–56 mg/kg
mice = conditions: previous studies; cited from earlier work

Sequence of human DAT (hDAT) WT (Q01959 whole entry): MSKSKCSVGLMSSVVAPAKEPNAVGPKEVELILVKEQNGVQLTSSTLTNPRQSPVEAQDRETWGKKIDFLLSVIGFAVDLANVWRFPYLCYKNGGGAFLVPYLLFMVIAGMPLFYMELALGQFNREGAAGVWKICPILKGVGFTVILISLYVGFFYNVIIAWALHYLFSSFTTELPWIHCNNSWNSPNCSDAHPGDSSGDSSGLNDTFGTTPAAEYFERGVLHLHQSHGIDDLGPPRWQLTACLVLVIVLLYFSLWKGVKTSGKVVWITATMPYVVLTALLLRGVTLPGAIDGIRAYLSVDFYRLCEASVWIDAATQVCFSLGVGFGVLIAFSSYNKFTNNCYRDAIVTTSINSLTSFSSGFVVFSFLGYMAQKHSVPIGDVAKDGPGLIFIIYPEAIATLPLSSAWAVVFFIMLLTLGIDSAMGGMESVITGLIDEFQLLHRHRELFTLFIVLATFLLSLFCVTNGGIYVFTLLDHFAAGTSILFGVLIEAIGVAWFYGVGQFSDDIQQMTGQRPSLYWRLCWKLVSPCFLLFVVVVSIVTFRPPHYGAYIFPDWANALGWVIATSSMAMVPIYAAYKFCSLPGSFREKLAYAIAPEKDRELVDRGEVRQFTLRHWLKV

Structure (SMILES): CN(C)CCN1C2CCC1CC(OC(c1ccc(F)cc1)c1ccc(F)cc1)C2 (stereo not shown) [10a, 2-(3-(bis(4-fluorophenyl)methoxy)-8-azabicyclo[3.2.1]octan-8-yl)-N,N-dimethylethanamine Oxalate]
- substitution for cocaine discriminative stimulus (Swiss Webster mice [1]; mice trained with cocaine 10 mg/kg vs saline, 5 or 30 min pretreatment): failed to substitute for cocaine; also recorded: did not generalize to the cocaine discriminative stimulus
- overall group response rate, % of control performance (Swiss Webster mice [1]): ≥ 50%
- DA uptake inhibition potency relative to cocaine (times higher) (human DAT (hDAT) WT): > 4
- Phase I metabolic stability [2]: complete stability under all conditions
- effect on locomotor activity (Swiss Webster mice [3]): None of the doses of 10a significantly increased activity counts more than vehicle; also recorded: failed to produce a significant increase in locomotor activity; also recorded: did not significantly increase locomotor activity

Structure (SMILES): CN(C)CCN1C2CCC1CC(NC(c1ccc(F)cc1)c1ccc(F)cc1)C2 (stereo not shown) [10b, N-(Bis(4-fluorophenyl)methyl)-8-(2-(dimethylamino)ethyl)-8-azabicyclo[3.2.1]octan-3-amine Oxalate]
- DA uptake inhibition potency relative to cocaine (times higher) (human DAT (hDAT) WT): > 4

Structure (SMILES): NCCc1ccc(O)c(O)c1 [Dopamine, reference compound]
- Km (human DAT (hDAT) WT; read-out: DAT WT, Dopamine (kM), [3H]DA uptake, COS7 cells transiently expressing DAT WT, mean [s.e.m. interval]): 0.999 µM

Structure (SMILES): CN1[C@H]2CC[C@@H]1[C@@H](c1cc(-c3ccccc3)no1)[C@H](OC(c1ccc(F)cc1)c1ccc(F)cc1)C2 [S-(+)-19a, S-(+)-2β-(3-Phenylisoxazol-5-yl)-3α-[bis(4-fluorophenyl)methoxy]tropane]
- Ki (human DAT (hDAT) WT; read-out: DAT WT Ki, [3H]DA uptake inhibition, COS7 cells transiently expressing DAT WT, mean [s.e.m. interval]): 212 nM

Structure (SMILES): COC(=O)[C@H]1[C@@H](OC(=O)c2ccccc2)C[C@@H]2CC[C@H]1N2C [compound 1, cocaine, reference compound]
- overall group response rate, % of control performance (Swiss Webster mice [1]): ≥ 50%
- maximum locomotor activity, % of activity counts compared to vehicle (Swiss Webster mice [3]; 20 and 40 mg/kg): ≈ 300%
- effect on locomotor activity (Swiss Webster mice [3]): dose-dependently increased locomotion

Structure (SMILES): Cc1ccc(C2CC3CCC(C2c2cc(-c4ccc(Cl)cc4)no2)N3C)cc1 (stereo not shown) [compound 5]
- stimulation of locomotor activity (mice): fails to stimulate locomotor activity in mice

Structure (SMILES): Cc1ccc(-c2cc(C3C(c4ccc(Cl)cc4)CC4CCC3N4C)on2)cc1 (stereo not shown) [compound 6]
- stimulation of locomotor activity (mice): does stimulate locomotion
